# According to ChEMBL document CHEMBL4376860, “Discovery of Novel Dual Poly(ADP-ribose)polymerase and Phosphoinositide 3-Kinase Inhibitors as a Promising Strategy for Cancer Therapy” (J Med Chem, 2020):
# Activity calls are given as the source filed them. The calls are words filed in the database; no cut-off is given here.
# Assays:
# MDA-MB-468 [1] = test: Induction of apoptosis in human MDA-MB-468 cells assessed as viable cells at 1 uM measured after 72 hrs by Annexin V-FITC/propidium iodide staining based flow cytometry (reference value: 95.2%); assay type: functional; conditions: MDA-MB-468, 72 h, read-out: Activity
# CAKI-1 = test: Antiproliferative activity against human CAKI-1 cells measured after 7 days by Celltiter-glo assay; assay type: functional, cell-based; conditions: CAKI-1, 168 h
# Outline: (§1)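 Cells maintained in RPMI1640 with 10% FBS at 37 °C, 5% CO2. Seeded the day before dosing, grown 12 h, then exposed to graded compound concentrations for 7 days. CellTiter-Glo reagent added, 10 min at room temperature, luminescence read. Inhibition % = (1-(RLU compound - RLU blank)/(RLU DMSO - RLU blank))×100. IC50 from nonlinear regression, normalized dose-response fit.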
# MDA-MB-468 [2] = test: Antitumor activity against human MDA-MB-468 cells xenografted in BALB/c mouse assessed as tumor growth inhibition at 27.5 mg/kg, ip administered every 2 days for 34 days and measured at 2 days interval during compound dosing relative to control; assay type: functional; conditions: MDA-MB-468, ip, read-out: TGI
# BXPC-3 [3] = test: cells; conditions: Homo sapiens, BXPC-3, 168 h, read-out: pIC50 (converted)
# MDA-MB-468 [4] = test: Induction of apoptosis in human MDA-MB-468 cells assessed as necrotic cells at 1 uM measured after 72 hrs by Annexin V-FITC/propidium iodide staining based flow cytometry (reference value: 0.13%); assay type: functional
# MDA-MB-468 [5] = test: Induction of apoptosis in human MDA-MB-468 cells assessed as late apoptotic cells at 1 uM measured after 72 hrs by Annexin V-FITC/propidium iodide staining based flow cytometry (reference value: 0.78%); assay type: functional
# MDA-MB-468 [6] = test: Inhibition of PI3K in human MDA-MB-468 cells assessed as reduction in BRCA2 mRNA level at 1 uM by Trizol reagent-based RT-PCR analysis; assay type: cell-based
# Outline: (§2)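 Total RNA from treated MDA-MB-468 cells extracted with TRIzol. BRCA1 or BRCA2 mRNA quantified by real-time PCR with GAPDH as internal control. Results given as fold change relative to the internal control. Mean ± SD of three independent experiments.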
# Jurkat [7] = test: cells; conditions: Homo sapiens, 168 h, read-out: pIC50 (converted)
# SW-620 [8] = test: Antiproliferative activity against human SW620 cells measured after 7 days by Celltiter-glo assay; assay type: functional, cell-based; conditions: SW-620, 168 h; outline: as §1
# A2780 = test: Antiproliferative activity against human A2780 cells measured after 7 days by Celltiter-glo assay; assay type: functional, cell-based; conditions: A2780, 168 h; outline: as §1
# HCT-116 [9] = test: cells; conditions: Homo sapiens, HCT-116, 168 h, read-out: pIC50 (converted)
# DU-145 [10] = test: cells; conditions: Homo sapiens, DU-145, 168 h, read-out: pIC50 (converted)
# A549 = test: Antiproliferative activity against human A549 cells measured after 7 days by Celltiter-glo assay; assay type: functional, cell-based; conditions: A549, 168 h; outline: as §1
# BXPC-3 [11] = test: Antiproliferative activity against human BxPC3 cells measured after 7 days by Celltiter-glo assay; assay type: functional, cell-based; conditions: BXPC-3, 168 h; outline: as §1
# MDA-MB-231 = test: Antiproliferative activity against human MDA-MB-231 cells measured after 7 days by Celltiter-glo assay; assay type: functional, cell-based; conditions: MDA-MB-231, 168 h; outline: as §1
# HCC1937 [12] = test: Antiproliferative activity against human HCC1937 cells measured after 7 days by Celltiter-glo assay; assay type: functional, cell-based; conditions: HCC1937, 168 h; outline: as §1
# MDA-MB-468 [13] = test: Antiproliferative activity against human MDA-MB-468 cells measured after 7 days by Celltiter-glo assay; assay type: functional, cell-based; conditions: MDA-MB-468, 168 h; outline: as §1
# MDA-MB-468 [14] = test: Inhibition of PI3K in human MDA-MB-468 cells assessed as reduction in RAD51 foci formation at 1 uM measured after 72 hrs by DAPI staining based immunofluorescence microscopic analysis; assay type: cell-based
# Outline: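 RAD51 foci in MDA-MB-468 cells on coverslips after 72 h drug exposure. Cells fixed (3% formaldehyde), permeabilized (0.1% Triton X-100), blocked in 10% FBS/PBS, incubated overnight at 4 °C with rabbit anti-RAD51 polyclonal, then secondary antibody plus DAPI. Foci and percent positive cells (>5 foci per cell) counted from about 200 cells. Mean ± SD of three independent experiments.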
# Ramos = test: Antiproliferative activity against human Ramos cells measured after 7 days by Celltiter-glo assay; assay type: functional, cell-based; conditions: 168 h; outline: as §1
# DU-145 [15] = test: Antiproliferative activity against human DU145 cells measured after 7 days by Celltiter-glo assay; assay type: functional, cell-based; conditions: DU-145, 168 h; outline: as §1
# MDA-MB-468 [16] = test: Inhibition of PI3K in human MDA-MB-468 cells assessed as reduction in BRCA1 mRNA level at 1 uM by Trizol reagent-based RT-PCR analysis; assay type: cell-based; outline: as §2
# Jurkat [17] = test: Antiproliferative activity against human Jurkat cells measured after 7 days by Celltiter-glo assay; assay type: functional, cell-based; conditions: 168 h; outline: as §1
# MDA-MB-468 [18] = test: Induction of DNA damage in human MDA-MB-468 cells at 1 uM measured after 72 hrs in presence of PARP inhibitor olaparib by comet assay; assay type: functional, cell-based
# Outline: (§3)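 MDA-MB-468 cells treated for 72 h, harvested and run in a neutral comet assay. Ethidium bromide staining after electrophoresis. About 200 cell images per group analysed with CASP. DNA damage scored as tail intensity (percentage DNA in tail) and olive tail moment. Mean ± SD of three independent experiments.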
# MDA-MB-468 [19] = test: Induction of apoptosis in human MDA-MB-468 cells assessed as early apoptotic cells at 1 uM measured after 72 hrs by Annexin V-FITC/propidium iodide staining based flow cytometry (reference value: 3.88%); assay type: functional
# MDA-MB-468 [20] = test: Induction of DNA damage in human MDA-MB-468 cells at 1 uM measured after 72 hrs by comet assay; assay type: functional, cell-based; outline: as §3
# SW-620 [21] = test: cells; conditions: Homo sapiens, SW-620, 168 h, read-out: pIC50 (converted)
# HCC1937 [22] = test: cells; conditions: Homo sapiens, HCC1937, 168 h, read-out: pIC50 (converted)
# HCT-116 [23] = test: Antiproliferative activity against human HCT116 cells measured after 7 days by Celltiter-glo assay; assay type: functional, cell-based; conditions: HCT-116, 168 h; outline: as §1
# HCT-116 [24] = test: Potency index, ratio of BKM120 IC50 to test compound IC50 for antiproliferative activity against human HCT116 cells; assay type: functional
# Mus musculus [25] = test: In vivo inhibition of PI3K in BALB/c mouse xenografted with human MDA-MB-468 cells assessed as reduction in BRCA2 expression at 50 mg/kg, ip administered every 2 days for 34 days measured post-last dose by Western blot analysis; assay type: functional, organism-based
# Mus musculus [26] = test: In vivo activation of ETS1 in BALB/c mouse xenografted with human MDA-MB-468 cells assessed as increase in ETS1 phosphorylation at Thr38 residue at 50 mg/kg, ip administered every 2 days for 34 days measured post-last dose by Western blot analysis; assay type: functional, organism-based
# MDA-MB-468 [27] = test: Potency index, ratio of BKM120 IC50 to test compound IC50 for antiproliferative activity against human MDA-MB-468 cells; assay type: functional
SMILES,viability at 1 µM (MDA-MB-468 [1]) [%],IC50 (CAKI-1) [nM],Activity (MDA-MB-468 [4]) [%],Activity (MDA-MB-468 [5]) [%],inhibition (MDA-MB-468 [6]),IC50 (SW-620 [8]) [nM],IC50 (A2780) [nM],IC50 (A549) [nM],IC50 (BXPC-3 [11]) [nM],IC50 (MDA-MB-231) [nM],IC50 (HCC1937 [12]) [nM],IC50 (MDA-MB-468 [13]) [nM],inhibition (MDA-MB-468 [14]),IC50 (Ramos) [nM],IC50 (DU-145 [15]) [nM],inhibition (MDA-MB-468 [16]),IC50 (Jurkat [17]) [nM],Activity (MDA-MB-468 [19]) [%],Activity (MDA-MB-468 [20]),IC50 (HCT-116 [23]) [nM],further results
Nc1cc(C(F)(F)F)c(-c2cc(N3CCOCC3)nc(N3CCOCC3)n2)cn1 [BUPARLISIB],91.9,2750,0.16,1.82,Active,5130,417,1700,4070,6030,6310,3980,Active,3630,3800,Active,1410,6.13,Active,3630,inhibition in vivo at 27.5 mg/kg (MDA-MB-468 [2]): 33.4%; IC50 (BXPC-3 [3]): 2450 nM; IC50 (Jurkat [7]): 1290 nM; IC50 (HCT-116 [9]): 1230 nM; IC50 (DU-145 [10]): 1170 nM; Activity (MDA-MB-468 [18]): Active; IC50 (SW-620 [21]): 3240 nM; IC50 (HCC1937 [22]): 1700 nM
Nc1cc(C(F)(F)F)c(-c2nc3c(c(N4CCOCC4)n2)CCN(C(=O)c2cc(Cc4n[nH]c(=O)c5ccccc45)ccc2F)C3)cn1,55.7,955,1.44,21,Active,2820,398,537,1070,1000,1050,977,Active,1070,891,Active,933,21.9,Active,871,Ratio IC50 (HCT-116 [24]): >=4; inhibition (Mus musculus [25]): Active; Activity (Mus musculus [26]): Active; Ratio IC50 (MDA-MB-468 [27]): >=4
